According to ChEMBL document CHEMBL1649422, “Synthesis and molecular modeling of novel tetrahydro-β-carboline derivatives with phosphodiesterase 5 inhibitory and anticancer properties” (J Med Chem, 2011):

system: MDA-MB-231; assay: Growth inhibition of human MDA-MB-231 cells at 10 uM after 72 hrs by luminescence assay; assay type: functional; details: MDA-MB-231, 72 h

| SMILES | inhibition at 10 µM [%] |
| --- | --- |
| CCN1CC(=O)N2[C@H](c3c(Cl)cccc3Cl)c3[nH]c4ccccc4c3C[C@@H]2C1=O | 31 |
| CC(C)(C)N1C(=O)[C@H]2Cc3c([nH]c4ccccc34)[C@@H](c3c(Cl)cccc3Cl)N2C1=O | 38 |
| CCN1CC(=O)N2[C@@H](c3ccc(Cl)cc3Cl)c3[nH]c4ccccc4c3C[C@H]2C1=O | 52 |
| CCN1CC(=O)N2[C@H](c3ccc(Cl)cc3Cl)c3[nH]c4ccccc4c3C[C@H]2C1=O | 20 |
| CCN1CC(=O)N2[C@@H](c3c(Cl)cccc3Cl)c3[nH]c4ccccc4c3C[C@H]2C1=O | 24 |
| CN1CC(=O)N2[C@H](c3ccc(Cl)cc3Cl)c3[nH]c4ccccc4c3C[C@H]2C1=O | 23 |
| CC(C)(C)N1CC(=O)N2[C@@H](c3c(Cl)cccc3Cl)c3[nH]c4ccccc4c3C[C@H]2C1=O | 20 |
| CCN1C(=O)[C@@H]2Cc3c([nH]c4ccccc34)[C@H](c3c(Cl)cccc3Cl)N2C1=O | 52 |
| CC(C)(C)N1CC(=O)N2[C@H](c3ccc(Cl)cc3Cl)c3[nH]c4ccccc4c3C[C@@H]2C1=O | 15 |
| CCN1C(=O)[C@@H]2Cc3c([nH]c4ccccc34)[C@@H](c3ccc(Cl)c(Cl)c3)N2C1=O | 18 |
| CCN1CC(=O)N2[C@H](c3ccc(Cl)c(Cl)c3)c3[nH]c4ccccc4c3C[C@@H]2C1=O | 30 |
| CC(C)(C)N1C(=O)[C@@H]2Cc3c([nH]c4ccccc34)[C@@H](c3ccc(Cl)c(Cl)c3)N2C1=O | 60 |
| CC(C)(C)N1C(=O)[C@H]2Cc3c([nH]c4ccccc34)[C@H](c3ccc(Cl)c(Cl)c3)N2C1=O | 58 |
| CCN1CC(=O)N2[C@@H](c3ccc(Cl)c(Cl)c3)c3[nH]c4ccccc4c3C[C@H]2C1=O | 35 |
| COC(=O)[C@@H]1Cc2c([nH]c3ccccc23)[C@H](c2c(Cl)cccc2Cl)N1C(=O)CCl | 30 |
| CC(C)(C)N1CC(=O)N2[C@H](c3ccc(Cl)c(Cl)c3)c3[nH]c4ccccc4c3C[C@@H]2C1=O | 36 |
| COC(=O)[C@@H]1Cc2c([nH]c3ccccc23)[C@@H](c2ccc(Cl)c(Cl)c2)N1 | 48 |

| SMILES | inhibition at 10 µM [%] |
| --- | --- |
| CCN1CC(=O)N2[C@@H](c3ccc(Cl)c(Cl)c3)c3[nH]c4ccccc4c3C[C@@H]2C1=O | 44 |
| CCCCN1CC(=O)N2[C@H](c3ccc(Cl)cc3Cl)c3[nH]c4ccccc4c3C[C@@H]2C1=O | 45 |
| CC(C)(C)N1CC(=O)N2[C@@H](c3ccc(Cl)c(Cl)c3)c3[nH]c4ccccc4c3C[C@H]2C1=O | 58 |
| CCN1C(=O)[C@H]2Cc3c([nH]c4ccccc34)[C@@H](c3c(Cl)cccc3Cl)N2C1=O | 55 |
| CC(C)(C)N1C(=O)[C@@H]2Cc3c([nH]c4ccccc34)[C@H](c3ccc(Cl)cc3Cl)N2C1=O | 22 |
| CCN1C(=O)[C@H]2Cc3c([nH]c4ccccc34)[C@H](c3ccc(Cl)cc3Cl)N2C1=O | 54 |
| COC(=O)[C@H]1Cc2c([nH]c3ccccc23)[C@@H](c2ccc(Cl)c(Cl)c2)N1 | 43 |
| CC(C)(C)N1CC(=O)N2[C@H](c3c(Cl)cccc3Cl)c3[nH]c4ccccc4c3C[C@@H]2C1=O | 16 |
| CC(C)(C)N1CC(=O)N2[C@H](c3ccc(Cl)cc3Cl)c3[nH]c4ccccc4c3C[C@H]2C1=O | 30 |
| COC(=O)[C@H]1Cc2c([nH]c3ccccc23)[C@H](c2ccc(Cl)c(Cl)c2)N1C(=O)CCl | 50 |
| COC(=O)[C@H]1Cc2c([nH]c3ccccc23)[C@@H](c2c(Cl)cccc2Cl)N1C(=O)CCl | 15 |
| COC(=O)[C@@H]1Cc2c([nH]c3ccccc23)[C@H](c2c(Cl)cccc2Cl)N1 | 52 |
| COC(=O)[C@@H]1Cc2c([nH]c3ccccc23)[C@H](c2ccc(Cl)cc2Cl)N1 | 50 |
| COC(=O)[C@@H]1Cc2c([nH]c3ccccc23)[C@@H](c2ccc(Cl)c(Cl)c2)N1C(=O)CCl | 55 |
| CC(C)(C)N1CC(=O)N2[C@@H](c3ccc(Cl)c(Cl)c3)c3[nH]c4ccccc4c3C[C@@H]2C1=O | 40 |
| COC(=O)[C@@H]1Cc2c([nH]c3ccccc23)[C@H](c2ccc(Cl)c(Cl)c2)N1C(=O)CCl | 43 |
| CC(C)(C)N1C(=O)[C@@H]2Cc3c([nH]c4ccccc34)[C@H](c3c(Cl)cccc3Cl)N2C1=O | 15 |

target: T1, cGMP-specific 3',5'-cyclic phosphodiesterase (Homo sapiens, UniProt O76074); assay: Inhibition of human recombinant PDE5 after 30 mins by fluorescence polarization assay; details: not given
Procedure, shortened: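 Recombinant human PDE5A at 12.5 units/mL was preincubated 30 min with compound or vehicle. Then 50 nM TAMRA-cGMP was added and the mix incubated 1.5 h at 30 °C. IMAP binding reagent was added for 30 min at 30 °C and fluorescence polarization read. IC50 came from a 10-concentration series in quadruplicate, fitted to a four-parameter logistic.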

| SMILES | IC50 [nM] |
| --- | --- |
| CCN1CC(=O)N2[C@@H](c3ccc(Cl)cc3Cl)c3[nH]c4ccccc4c3C[C@H]2C1=O | 990 |
| CCN1CC(=O)N2[C@H](c3ccc(Cl)cc3Cl)c3[nH]c4ccccc4c3C[C@H]2C1=O | 10 |
| CCN1C(=O)[C@H]2Cc3c([nH]c4ccccc34)[C@H](c3ccc(Cl)c(Cl)c3)N2C1=O | 2860 |
| CN1CC(=O)N2[C@H](c3ccc(Cl)cc3Cl)c3[nH]c4ccccc4c3C[C@H]2C1=O | 50 |
| CC(C)(C)N1CC(=O)N2[C@H](c3ccc(Cl)cc3Cl)c3[nH]c4ccccc4c3C[C@@H]2C1=O | 190 |
| CCN1C(=O)[C@@H]2Cc3c([nH]c4ccccc34)[C@@H](c3ccc(Cl)c(Cl)c3)N2C1=O | 300 |
| CCN1CC(=O)N2[C@H](c3ccc(Cl)c(Cl)c3)c3[nH]c4ccccc4c3C[C@@H]2C1=O | 1340 |
| CC(C)(C)N1C(=O)[C@@H]2Cc3c([nH]c4ccccc34)[C@@H](c3ccc(Cl)c(Cl)c3)N2C1=O | 12 |
| CC(C)(C)N1C(=O)[C@H]2Cc3c([nH]c4ccccc34)[C@H](c3ccc(Cl)c(Cl)c3)N2C1=O | 6380 |
| CCN1CC(=O)N2[C@@H](c3ccc(Cl)c(Cl)c3)c3[nH]c4ccccc4c3C[C@H]2C1=O | 3300 |
| COC(=O)[C@@H]1Cc2c([nH]c3ccccc23)[C@H](c2c(Cl)cccc2Cl)N1C(=O)CCl | 730 |
| CCCCN1CC(=O)N2[C@H](c3ccc(Cl)cc3Cl)c3[nH]c4ccccc4c3C[C@@H]2C1=O | 270 |
| CC(C)(C)N1C(=O)[C@@H]2Cc3c([nH]c4ccccc34)[C@H](c3ccc(Cl)cc3Cl)N2C1=O | 4140 |
| CCN1C(=O)[C@H]2Cc3c([nH]c4ccccc34)[C@H](c3ccc(Cl)cc3Cl)N2C1=O | 90 |
| COC(=O)[C@H]1Cc2c([nH]c3ccccc23)[C@@H](c2ccc(Cl)c(Cl)c2)N1 | 1610 |
| CC(C)(C)N1CC(=O)N2[C@H](c3ccc(Cl)cc3Cl)c3[nH]c4ccccc4c3C[C@H]2C1=O | 260 |

target: T1, cGMP-specific 3',5'-cyclic phosphodiesterase; assay: Inhibition of human recombinant PDE5 at 10 uM after 30 mins by fluorescence polarization assay; details: not given

| SMILES | inhibition [%] |
| --- | --- |
| CCN1CC(=O)N2[C@H](c3c(Cl)cccc3Cl)c3[nH]c4ccccc4c3C[C@@H]2C1=O | 40 |
| CC(C)(C)N1C(=O)[C@H]2Cc3c([nH]c4ccccc34)[C@@H](c3c(Cl)cccc3Cl)N2C1=O | 52 |
| CCN1CC(=O)N2[C@@H](c3ccc(Cl)cc3Cl)c3[nH]c4ccccc4c3C[C@H]2C1=O | 85 |
| CCN1CC(=O)N2[C@H](c3ccc(Cl)cc3Cl)c3[nH]c4ccccc4c3C[C@H]2C1=O | 95 |
| CCN1CC(=O)N2[C@@H](c3c(Cl)cccc3Cl)c3[nH]c4ccccc4c3C[C@H]2C1=O | 28 |
| CN1CC(=O)N2[C@H](c3ccc(Cl)cc3Cl)c3[nH]c4ccccc4c3C[C@H]2C1=O | 95 |
| COC(=O)[C@H]1Cc2c([nH]c3ccccc23)[C@@H](c2c(Cl)cccc2Cl)N1 | 25 |
| CC(C)(C)N1CC(=O)N2[C@@H](c3c(Cl)cccc3Cl)c3[nH]c4ccccc4c3C[C@H]2C1=O | 21 |
| CCN1C(=O)[C@@H]2Cc3c([nH]c4ccccc34)[C@H](c3c(Cl)cccc3Cl)N2C1=O | 37 |
| CC(C)(C)N1CC(=O)N2[C@H](c3ccc(Cl)cc3Cl)c3[nH]c4ccccc4c3C[C@@H]2C1=O | 94 |
| CCN1C(=O)[C@@H]2Cc3c([nH]c4ccccc34)[C@@H](c3ccc(Cl)c(Cl)c3)N2C1=O | 90 |
| COC(=O)[C@H]1Cc2c([nH]c3ccccc23)[C@@H](c2ccc(Cl)c(Cl)c2)N1C(=O)CCl | 40 |
| CCN1CC(=O)N2[C@H](c3ccc(Cl)c(Cl)c3)c3[nH]c4ccccc4c3C[C@@H]2C1=O | 80 |
| CC(C)(C)N1C(=O)[C@@H]2Cc3c([nH]c4ccccc34)[C@@H](c3ccc(Cl)c(Cl)c3)N2C1=O | 88 |
| CC(C)(C)N1C(=O)[C@H]2Cc3c([nH]c4ccccc34)[C@H](c3ccc(Cl)c(Cl)c3)N2C1=O | 65 |
| CCN1CC(=O)N2[C@@H](c3ccc(Cl)c(Cl)c3)c3[nH]c4ccccc4c3C[C@H]2C1=O | 67 |
| COC(=O)[C@@H]1Cc2c([nH]c3ccccc23)[C@H](c2c(Cl)cccc2Cl)N1C(=O)CCl | 67 |
| CC(C)(C)N1CC(=O)N2[C@H](c3ccc(Cl)c(Cl)c3)c3[nH]c4ccccc4c3C[C@@H]2C1=O | 35 |

| SMILES | inhibition [%] |
| --- | --- |
| COC(=O)[C@@H]1Cc2c([nH]c3ccccc23)[C@@H](c2ccc(Cl)c(Cl)c2)N1 | 24 |
| CCN1CC(=O)N2[C@@H](c3ccc(Cl)c(Cl)c3)c3[nH]c4ccccc4c3C[C@@H]2C1=O | 45 |
| CCCCN1CC(=O)N2[C@H](c3ccc(Cl)cc3Cl)c3[nH]c4ccccc4c3C[C@@H]2C1=O | 95 |
| CC(C)(C)N1CC(=O)N2[C@@H](c3ccc(Cl)c(Cl)c3)c3[nH]c4ccccc4c3C[C@H]2C1=O | 35 |
| CCN1C(=O)[C@H]2Cc3c([nH]c4ccccc34)[C@@H](c3c(Cl)cccc3Cl)N2C1=O | 18 |
| CC(C)(C)N1C(=O)[C@@H]2Cc3c([nH]c4ccccc34)[C@H](c3ccc(Cl)cc3Cl)N2C1=O | 75 |
| CCN1C(=O)[C@H]2Cc3c([nH]c4ccccc34)[C@H](c3ccc(Cl)cc3Cl)N2C1=O | 90 |
| COC(=O)[C@H]1Cc2c([nH]c3ccccc23)[C@@H](c2ccc(Cl)c(Cl)c2)N1 | 78 |
| CC(C)(C)N1CC(=O)N2[C@H](c3c(Cl)cccc3Cl)c3[nH]c4ccccc4c3C[C@@H]2C1=O | 21 |
| COC(=O)[C@H]1Cc2c([nH]c3ccccc23)[C@H](c2ccc(Cl)c(Cl)c2)N1C(=O)CCl | 30 |
| COC(=O)[C@H]1Cc2c([nH]c3ccccc23)[C@@H](c2c(Cl)cccc2Cl)N1C(=O)CCl | 27 |
| COC(=O)[C@@H]1Cc2c([nH]c3ccccc23)[C@H](c2c(Cl)cccc2Cl)N1 | 15 |
| COC(=O)[C@@H]1Cc2c([nH]c3ccccc23)[C@H](c2ccc(Cl)cc2Cl)N1 | 55 |
| COC(=O)[C@@H]1Cc2c([nH]c3ccccc23)[C@@H](c2ccc(Cl)c(Cl)c2)N1C(=O)CCl | 40 |
| CC(C)(C)N1CC(=O)N2[C@@H](c3ccc(Cl)c(Cl)c3)c3[nH]c4ccccc4c3C[C@@H]2C1=O | 30 |
| COC(=O)[C@@H]1Cc2c([nH]c3ccccc23)[C@H](c2ccc(Cl)c(Cl)c2)N1C(=O)CCl | 20 |
| CC(C)(C)N1C(=O)[C@@H]2Cc3c([nH]c4ccccc34)[C@H](c3c(Cl)cccc3Cl)N2C1=O | 25 |
